Test results published in paper PMC8359308 (Clinical Pharmacology in Drug Development, 2020).
Like-named read-outs stand apart in the source and are kept apart here.

Key:
[1] = assay type: in vivo, human; details: for AUC(0-inf) / AUC(0-t) / Tmax: po, total glasdegib; for AUC(0-inf): AUCinf; for AUC(0-inf) / AUC(0-t) / Tmax / CL/F, total glasdegib / Cmax, total glasdegib: single oral 100 mg, fasted; for AUC(0-t): AUClast; for Tmax: median (range)
Summary of the method: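 Single oral 100 mg tablet dose of test compound after ≥10 h fast, with about 240 mL water and no food for 4 h. Plasma drawn predose and 1–120 h post-dose, total drug measured by validated LC-MS/MS. AUCinf (AUClast + Clast/kel, linear/log trapezoidal) and observed Cmax came from noncompartmental analysis. Log-transformed values were compared by one-way ANOVA (unequal variance), giving adjusted GMR versus normal-function controls with 90% CI.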

[2] = Phase I single-dose pharmacokinetics of unbound plasma glasdegib; assay type: in vivo, human; details: single oral 100 mg, fasted
Summary of the method: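 Single oral 100 mg tablet with about 240 mL water after a fast of at least 10 h, with no food for 4 h post-dose. Unbound samples were taken predose and at 1, 2 and 4 h. K2EDTA plasma was dialysed against PBS to equilibrium (6 h). Sertraline (300 ng/mL) served as positive control and glasdegib (100 ng/mL) as dialysis QC. Samples were read by LC-MS/MS (LLQ 1 ng/mL). Unbound parameters = fu × total noncompartmental values.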

[3] = Unbound fraction in plasma by equilibrium dialysis; assay type: in vitro ADME, human; details: for f u (fraction of unbound drug in plasma): geometric mean (%CV); for f u in plasma: statistic not given
[4] = Safety assessment after single oral 100 mg dose; assay type: in vivo, human; details: all 24 participants
Summary of the method: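 Participants were confined from day -1 through day 6, with telephone follow-up 28–35 days post-dose. AEs, laboratory values, physical examination, vital signs, ECGs and concomitant medications were monitored throughout. AEs were treatment-emergent if onset or worsening came after dosing and before follow-up, and were coded with MedDRA 22.0. Baseline was the last predose measurement. Analysis was descriptive.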

[5] = cited from earlier work
[6] = ketoconazole coadministered versus glasdegib alone; cited from earlier work
[7] = rifampin coadministered versus glasdegib alone; cited from earlier work
[8] = food with high calories and high fat content or concurrent rabeprazole; cited from earlier work
[9] = test system: cytochrome P450 (CYP) 3A4/5; details: human hepatocytes, reaction phenotyping; cited from earlier work
[10] = mostly normal hepatic function or mild hepatic impairment; cited from earlier work
[11] = human, plasma, 100 mg, moderate hepatic impairment (n = 8), arithmetic mean ± SD
[12] = human, plasma, 100 mg, moderate hepatic impairment (n = 8), geometric mean (%CV)
[13] = human, plasma, 100 mg, normal hepatic function (n = 8), arithmetic mean ± SD
[14] = human, plasma, 100 mg, normal hepatic function (n = 8), geometric mean (%CV)
[15] = human, plasma, 100 mg, severe hepatic impairment (n = 8), arithmetic mean ± SD
[16] = human, plasma, 100 mg, severe hepatic impairment (n = 8), geometric mean (%CV)
[17] = severe hepatic impairment cohort
[18] = moderate hepatic impairment (n = 8), arithmetic mean ± SD
[19] = moderate hepatic impairment (n = 8), geometric mean (%CV)
[20] = normal hepatic function (n = 8), arithmetic mean ± SD
[21] = normal hepatic function (n = 8), geometric mean (%CV)
[22] = severe hepatic impairment (n = 8), arithmetic mean ± SD
[23] = severe hepatic impairment (n = 8), geometric mean (%CV)

## CN1CC[C@@H](NC(=O)Nc2ccc(C#N)cc2)C[C@@H]1c1nc2ccccc2[nH]1 [glasdegib]
[1]; human, plasma, oral, 100 mg, mean terminal half-life, range across all hepatic function groups
  half-life: 18.4 to 20.7 h
[1]; [11]
  AUC(0-inf): 12300 ± 3500 ng·h/mL
  AUC(0-t): 12200 ± 3460 ng·h/mL
[1]; [12]
  AUC(0-inf): 11900 ng·h/mL
  AUC(0-t): 11800 ng·h/mL
[1]; [13]
  AUC(0-inf): 11900 ± 6100 ng·h/mL
  AUC(0-t): 11800 ± 6080 ng·h/mL
[1]; [14]
  AUC(0-inf): 10700 ng·h/mL
  AUC(0-t): 10600 ng·h/mL
[1]; [15]
  AUC(0-inf): 8660 ± 3130 ng·h/mL
  AUC(0-t): 8480 ± 3100 ng·h/mL
[1]; [16]
  AUC(0-inf): 8110 ng·h/mL
  AUC(0-t): 7940 ng·h/mL
[1]; human, plasma, 100 mg, moderate hepatic impairment (n = 8)
  Tmax: 2.5 h
[1]; human, plasma, 100 mg, normal hepatic function (n = 8)
  Tmax: 1.5 h
[1]; human, plasma, 100 mg, severe hepatic impairment (n = 8)
  Tmax: 1 h
[1]; [17]
  reduction in AUCinf versus normal hepatic function, total glasdegib: 24%
  reduction in Cmax versus normal hepatic function, total glasdegib: 42%
[1]; [18]
  CL/F, total glasdegib: 8.8 ± 2.8 L/h
  Cmax, total glasdegib: 899.8 ± 215.7 ng/mL
[1]; [19]
  CL/F, total glasdegib: 8.4 (31) L/h
  Cmax, total glasdegib: 875.9 (26) ng/mL
[1]; [20]
  CL/F, total glasdegib: 10.2 ± 4.3 L/h
  Cmax, total glasdegib: 989.9 ± 373.1 ng/mL
[1]; [21]
  CL/F, total glasdegib: 9.3 (49) L/h
  Cmax, total glasdegib: 924.4 (43) ng/mL
[1]; [22]
  CL/F, total glasdegib: 13.3 ± 5.8 L/h
  Cmax, total glasdegib: 612.0 ± 342.8 ng/mL
[1]; [23]
  CL/F, total glasdegib: 12.3 (42) L/h
  Cmax, total glasdegib: 536.3 (59) ng/mL
[2]; [18]
  CLu/F, unbound glasdegib: 104.6 ± 34.6 L/h
[2]; [19]
  CLu/F, unbound glasdegib: 100.2 (31) L/h
[2]; [20]
  CLu/F, unbound glasdegib: 124.7 ± 43.5 L/h
[2]; [21]
  CLu/F, unbound glasdegib: 118.4 (35) L/h
[2]; [22]
  CLu/F, unbound glasdegib: 111.9 ± 58.1 L/h
[2]; [23]
  CLu/F, unbound glasdegib: 101.6 (47) L/h
[3]; moderate hepatic impairment (n = 8)
  f u (fraction of unbound drug in plasma): 0.08 (7)
[3]; moderate hepatic impairment group
  f u in plasma: 0.08
[3]; normal hepatic function (n = 8)
  f u (fraction of unbound drug in plasma): 0.08 (16)
[3]; normal hepatic function cohort
  f u in plasma: 0.08
[3]; severe hepatic impairment (n = 8)
  f u (fraction of unbound drug in plasma): 0.12 (15)
[3]; severe hepatic impairment group
  f u in plasma: 0.12
[3]; severe impairment cohort
  higher f u compared with the normal function cohort: 50%
[4]
  clinically significant changes in laboratory values, vital signs, or ECGs: no clinically significant changes in vital signs or ECGs
  deaths, serious AEs, severe treatment-emergent AEs, discontinuations: no deaths, serious AEs, severe treatment‐emergent AEs, discontinuations from the study
[5]
  dose proportionality of pharmacokinetics: linear dose‐proportional pharmacokinetics
[5]; clinical dose of 100 mg once daily
  mean half-life: 17.4 h
[5]; plasma protein binding, moderately to highly bound
  unbound in plasma: < 10%
[6]
  increase in glasdegib AUCinf: 2.4 fold
  increase in glasdegib Cmax: 1.4 fold
[7]
  decrease in glasdegib AUCinf: approximately 70%
  decrease in glasdegib Cmax: 35%
[8]
  effect on glasdegib exposure: minimal effect
[9]
  enzyme in glasdegib biotransformation: major enzyme
[10]
  baseline hepatic function as covariate for variation in glasdegib PK: not a statistically significant covariate
